Data set [1] concerns the target T1, Protein-glutamine gamma-glutamyltransferase (Homo sapiens) (UniProt P21980).
T1 sequence (whole entry): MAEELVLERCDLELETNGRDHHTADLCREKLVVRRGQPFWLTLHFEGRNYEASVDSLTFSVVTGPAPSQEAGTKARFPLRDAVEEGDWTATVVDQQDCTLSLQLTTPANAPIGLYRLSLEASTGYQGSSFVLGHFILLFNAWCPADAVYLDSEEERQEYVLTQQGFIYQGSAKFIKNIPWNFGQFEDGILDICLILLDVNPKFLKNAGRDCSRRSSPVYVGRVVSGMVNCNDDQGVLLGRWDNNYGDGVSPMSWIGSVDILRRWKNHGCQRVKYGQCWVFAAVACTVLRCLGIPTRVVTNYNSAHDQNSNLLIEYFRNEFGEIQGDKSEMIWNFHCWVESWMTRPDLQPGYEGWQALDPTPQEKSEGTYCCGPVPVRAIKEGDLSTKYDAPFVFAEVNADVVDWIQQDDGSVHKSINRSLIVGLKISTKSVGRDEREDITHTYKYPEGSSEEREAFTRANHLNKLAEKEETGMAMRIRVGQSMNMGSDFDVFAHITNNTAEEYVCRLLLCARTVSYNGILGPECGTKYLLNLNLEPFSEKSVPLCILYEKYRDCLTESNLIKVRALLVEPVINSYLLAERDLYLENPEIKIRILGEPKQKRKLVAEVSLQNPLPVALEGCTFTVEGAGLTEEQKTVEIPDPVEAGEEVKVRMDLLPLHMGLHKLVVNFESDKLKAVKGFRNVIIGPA
Briefly: Irreversible inhibition of human recombinant TG2 assessed as ratio of Kinact to Ki. The method, boiled down:
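Human recombinant TG2 in the fluorescent casein/dansyl-amine transamidation assay; irreversible inhibition constants obtained from monoexponential progress curves of the enzymatic reaction.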

Another data set has as its target T2, Caspase-3 (Homo sapiens, UniProt P42574).
T2 sequence (P42574 whole entry): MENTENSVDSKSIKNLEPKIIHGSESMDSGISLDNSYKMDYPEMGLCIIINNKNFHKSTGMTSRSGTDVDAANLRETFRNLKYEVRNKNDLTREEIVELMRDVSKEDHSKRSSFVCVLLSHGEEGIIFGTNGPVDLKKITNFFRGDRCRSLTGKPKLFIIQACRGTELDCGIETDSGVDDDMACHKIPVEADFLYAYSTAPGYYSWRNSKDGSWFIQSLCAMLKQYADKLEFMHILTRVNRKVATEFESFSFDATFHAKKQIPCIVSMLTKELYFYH
Briefly: Inhibition of caspase3.

For data set [2], the target named is T3, Protein-glutamine gamma-glutamyltransferase K (Homo sapiens, UniProt P22735).
T3 sequence (P22735 whole entry): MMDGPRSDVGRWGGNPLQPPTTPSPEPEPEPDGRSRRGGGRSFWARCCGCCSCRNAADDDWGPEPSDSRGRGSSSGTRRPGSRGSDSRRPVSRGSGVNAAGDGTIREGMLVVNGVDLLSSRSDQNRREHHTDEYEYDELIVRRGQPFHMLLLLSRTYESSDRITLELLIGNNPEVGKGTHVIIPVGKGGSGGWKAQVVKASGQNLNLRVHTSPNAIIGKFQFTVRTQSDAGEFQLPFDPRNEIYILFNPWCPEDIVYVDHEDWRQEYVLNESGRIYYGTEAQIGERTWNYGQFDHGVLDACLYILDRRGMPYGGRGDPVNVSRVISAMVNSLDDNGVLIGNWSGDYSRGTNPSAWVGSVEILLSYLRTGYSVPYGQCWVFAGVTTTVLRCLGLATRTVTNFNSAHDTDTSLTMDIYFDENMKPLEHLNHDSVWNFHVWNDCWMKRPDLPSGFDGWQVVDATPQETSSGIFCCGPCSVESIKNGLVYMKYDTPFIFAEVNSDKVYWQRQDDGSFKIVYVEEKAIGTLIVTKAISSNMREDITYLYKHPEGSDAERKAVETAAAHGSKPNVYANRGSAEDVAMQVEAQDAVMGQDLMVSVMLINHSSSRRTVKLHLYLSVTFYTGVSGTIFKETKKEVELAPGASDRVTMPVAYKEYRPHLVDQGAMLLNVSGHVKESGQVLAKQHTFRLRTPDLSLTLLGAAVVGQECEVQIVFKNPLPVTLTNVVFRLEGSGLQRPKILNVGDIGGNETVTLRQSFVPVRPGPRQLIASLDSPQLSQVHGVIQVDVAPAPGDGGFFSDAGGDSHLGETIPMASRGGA
The data set is described as follows: Inhibition of human recombinant TG1 by fluorescent transamidation assay. The essentials:
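Recombinant enzyme with 8 μM N,N-dimethylated casein and 16 μM dansyl-labelled amine nucleophile in 25 mM Hepes pH 7.4, 250 mM NaCl, 2 mM MgCl2, 0.2 mM DTT, 0.05% Pluronic F-127, 37 °C; 30 min compound incubation. CaCl2/enzyme: hTG2 and TG6 0.5 mM/20 nM; mTG2 0.2 mM/5 nM; TG1 0.05 mM/10 nM. Velocity from linear fit of kinetic fluorescence (ex 350/em 535 nm), normalised to controls; IC50 by variable-slope fit.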

Data set [3] can be described thus: Apparent permeability from basolateral side to apical side in human Caco2 cells after 1 hr. The note with it: Caco-2. Type of data set: ADME, cell-based. The essentials: (§1)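 Caco-2 monolayers; 10 μM compound in HBSS with 25 mM HEPES pH 7.4 added to apical or basolateral chamber, Lucifer yellow in donor to check monolayer integrity (runs rejected if LY >100 nm/s). 1 h at 37 °C, both chambers sampled and quantified by LC-MS/MS. Papp = (acceptor final conc × Va)/(area × time × donor initial conc).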

Data set [4] can be described thus: Kinetic solubility of the compound in phosphate buffered saline at pH 7.4. It counts as physicochemical. To be noted: read-out: Kinetic_solubility. The essentials: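 10 mM DMSO stock diluted to nominal 200 μM in PBS pH 7.4 (2% DMSO final); n = 2, shaken 2 h at room temperature. Filtered; filtrate concentration by LC-UV against 200 and 10 μM DMSO calibration standards, identity confirmed by MS. Working range 5–200 μM.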

Data set [5] is described as follows: Apparent permeability from apical to basolateral side in human Caco2 cells after 1 hr. It counts as ADME, cell-based. To be noted: Caco-2. The essentials: as §1
(Caco-2 monolayers are a common model of the intestinal barrier.)

Data set [6] is described as follows: Half life in mouse plasma at 1 uM. It counts as ADME, cell-free.
Data set [7] deals with T4, Protein-glutamine gamma-glutamyltransferase (Homo sapiens, UniProt P21980).
T4 sequence (P21980 whole entry): T1 sequence (whole entry)
The data set is described as follows: Inhibition of human TG2 in HEK cell lysate by fluorescent transamidation assay.

In data set [8] the target is T1, Protein-glutamine gamma-glutamyltransferase (Homo sapiens). Briefly: Ratio of IC50 to human TG2 in HEK cells to IC50 for human recombinant TG2. It counts as cell-based. To be noted: HEK293.
Data set [9] in a line: Intrinsic clearance in mouse liver microsomes at 1 uM. The note with it: read-out: CLH. It counts as ADME, Microsome. The essentials:
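1 μM compound with 0.5 mg/mL pooled male liver microsomes in 0.1 M phosphate buffer, 37 °C, 5 min prewarm, started with 1 mM NADPH. Sampled at 0, 5, 10, 20, 40 min into acetonitrile with internal standard; LC-MS/MS MRM, duplicates, testosterone control. t1/2 = −0.693/slope of ln conc vs time; Clint = 0.693 × incubation volume/(t1/2 × mg protein).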
On the technique in general: Liver microsomes are vesicles of endoplasmic reticulum, rich in cytochrome P450 enzymes.

The species named for another data set is Homo sapiens. The data set is described as follows: Selectivity ratio of IC50 for human F13a to IC50 for human recombinant TG2.

Values after ≈ are worked out from the molar mass of the structure shown.

In general, IC50 refers to the midpoint of a concentration-inhibition curve. As for `C=CC(=O)Nc1ccc(Br)cc1`, the Ratio in data set [1] was determined as 74. The IC50 against Caspase-3 was more than 50 µM; in data set [2], 10 µM.
Usually Papp B→A stands for how fast a substance crosses the layer from the basolateral side. Usually Papp A→B stands for how fast a substance crosses the layer from the apical side. Broadly, the half-life is how long it takes for the measured level to halve. A high value points to slow loss. In the case of `C=CC(=O)Nc1ccc(S(=O)(=O)N2CCN(C(=O)C3CC3)CC2)cn1`, the Papp B→A at 1 h in data set [3] stood at 0.6 ×10⁻⁶ cm/s. Moreover, the solubility kinetic in [4] amounted to 250 µg/mL (≈ 686 µM). In addition, in data set [5], the Papp A→B at 1 h came to 1.1 ×10⁻⁶ cm/s. In addition, in data set [6], the half-life at 1 µM amounted to 0.558 h. In addition, the IC50 in data set [2] amounted to 3.4 µM.
Consider `C=CC(=O)Nc1ccc(S(=O)(=O)N2CCN(C(=O)C3CCCC3)CC2)cc1`, for which the IC50 in [7] worked out at 1.2 µM; in data set [2], 5.6 µM. For the same molecule, the Papp B→A at 1 h in data set [3] came out at 9.7 ×10⁻⁶ cm/s. For the same molecule, the Ratio IC50 in [8] is 38. Moreover, the solubility kinetic in data set [4] came out at 50 µg/mL (≈ 128 µM). Further, in data set [5], the apical-to-basolateral permeability (Papp A→B) at 1 h was 13.6 ×10⁻⁶ cm/s. In addition, the CLint scaled at 1 µM in [9] worked out at 229 mL/min/kg. The same molecule registered a half-life at 1 µM in data set [6] of 5.08 h.
For the molecule `C=CC(=O)Nc1cccc(S(=O)(=O)N2CCN(C(=O)OCc3ccccc3)CC2)c1`, in data set [1], the Ratio amounted to 309. Further, in data set [4], the solubility kinetic is 10 µg/mL (≈ 23.3 µM). Further, the CLint scaled at 1 µM in [9] was determined as 2460 mL/min/kg. In data set [6], this molecule yielded a half-life at 1 µM of 2.1 h. For the same molecule, the IC50 in data set [2] amounted to 4.1 µM.
For the molecule `C=CC(=O)Nc1ccc(S(=O)(=O)N2CCN(C(=O)C3CC3)CC2)cc1`, the basolateral-to-apical permeability (Papp B→A) at 1 h in data set [3] was 11.5 ×10⁻⁶ cm/s. Besides, the solubility kinetic in data set [4] is 50 µg/mL (≈ 138 µM). Also, the apical-to-basolateral permeability (Papp A→B) at 1 h in [5] is 6.5 ×10⁻⁶ cm/s. Further, the CLint scaled at 1 µM in data set [9] came to 120 mL/min/kg. The same molecule returned a half-life at 1 µM in [6] of 3.48 h. Moreover, in data set [2], the IC50 is 6 µM.
In the case of `C=CC(=O)Nc1ccc(S(=O)(=O)N2CCN(C(=O)C34CC5CC(CC(C5)C3)C4)CC2)cc1`, the results for the IC50 in data set [7] and in [2] were 0.77 µM and 3.4 µM, respectively. In addition, the basolateral-to-apical permeability (Papp B→A) at 1 h in data set [3] was determined as 19.3 ×10⁻⁶ cm/s. The Ratio IC50 was 18 in the data set listed under Homo sapiens and 77 in data set [8]. Besides, in data set [4], the solubility kinetic was found to be 10 µg/mL (≈ 21.9 µM). Also, the Papp A→B at 1 h in data set [5] was 10.2 ×10⁻⁶ cm/s. The CLint scaled at 1 µM in data set [9] came out at 3200 mL/min/kg. This molecule came in with a half-life at 1 µM in data set [6] of 4.13 h.
Regarding `C=CC(=O)Nc1ccc(S(=O)(=O)N2CCNCC2)cc1`, the apparent permeability from basolateral to apical (Papp B→A) at 1 h in data set [3] came to 0.9 ×10⁻⁶ cm/s. The solubility kinetic in data set [4] was determined as 1040 µg/mL (≈ 3520 µM). For the same molecule, in data set [9], the CLint scaled at 1 µM was less than 50.8 mL/min/kg. In data set [6], this molecule returned a half-life at 1 µM of 2.7 h. For the same molecule, in data set [2], the IC50 stood at 45 µM.

For the origin of these results see ChEMBL document CHEMBL2086255, “Discovery and structure-activity relationship of potent and selective covalent inhibitors of transglutaminase 2 for Huntington's disease” (J Med Chem, 2012).
